The source made the active and inactive calls. The rule behind the calls is not given here.
How the values were obtained:
[1] = Metal chelating activity assessed as compound-Cu2+ complex formation measured after 40 mins by calcein dye based fluorescence assay; conditions: dose 10-50 µM
Outline: (§1)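 Calcein (10 µM) in 50 mM HEPES was quenched by 10 µM CuCl₂ (or FeCl₃ for the Fe³⁺ arm). Chelator was added from DMSO stock to a final 10 or 50 µM and incubated 40 min at room temperature. Recovery rate was calculated from fluorescence (λex 485 / λem 520 nm); n = 3.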

[2] = Metal chelating activity assessed as compound-Fe3+ complex formation measured after 40 mins by calcein dye based fluorescence assay; conditions: dose 10-50 µM; outline: as §1
PANC-1 [3] = assay: Cytotoxicity against human PANC-1 cells assessed as reduction in cell viability at 20 uM measured after 48 hrs by MTT assay relative to control; assay type: functional
Outline: (§2)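 MTT assay with 48 h compound exposure at 10 or 20 µM. Cells seeded 6 × 10⁴ per well and grown 24 h beforehand. MTT 4 h, DMSO solubilisation, A490 read. Percent cell death given as mean ± SD, n = 3.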

A549 [4] = assay: Cytotoxicity against human A549 cells assessed as reduction in cell viability measured after 48 hrs by MTT assay; assay type: functional, cell-based; conditions: A549, 48 h
HeLa [5] = assay: Cytotoxicity against human HeLa cells assessed as reduction in cell viability measured after 48 hrs by MTT assay; assay type: functional, cell-based
HepG2 [6] = assay: Cytotoxicity against human HepG2 cells assessed as reduction in cell viability measured after 48 hrs by MTT assay; assay type: functional, cell-based; conditions: HepG2, 48 h
Outline: (§3)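 Cells seeded 6 × 10⁴ per well, cultured 24 h at 37 °C under 5% CO₂, then exposed to compound for 48 h, with or without 50 µM CuCl₂ or FeCl₃ co-incubation. MTT added for 4 h at 37 °C, formazan dissolved in DMSO, A490 read. IC50 reported as mean (SD), n = 3.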

MCF7 [7] = assay: Cytotoxicity against human MCF7 cells assessed as reduction in cell viability measured after 48 hrs by MTT assay; assay type: functional, cell-based; conditions: MCF7, 48 h; outline: as §3
PANC-1 [8] = assay: Cytotoxicity against human PANC-1 cells assessed as reduction in cell viability measured after 48 hrs by MTT assay; assay type: functional, cell-based; conditions: PANC-1, 48 h; outline: as §3
HCT-116 [9] = assay: Cytotoxicity against human HCT-116 cells assessed as reduction in cell viability measured after 48 hrs by MTT assay; assay type: functional, cell-based; conditions: HCT-116, 48 h; outline: as §3
PC-3 [10] = assay: Cytotoxicity against human PC-3 cells assessed as reduction in cell viability measured after 48 hrs by MTT assay; assay type: functional, cell-based; conditions: PC-3, 48 h; outline: as §3
SW1990 [11] = assay: Cytotoxicity against human SW1990 cells assessed as reduction in cell viability measured after 48 hrs by MTT assay; assay type: functional, cell-based; conditions: SW1990, 48 h; outline: as §3
A549 [12] = assay: Cytotoxicity against human A549 cells assessed as reduction in cell viability measured after 48 hrs in presence of CuCl2 by MTT assay; assay type: functional, cell-based; conditions: A549, 48 h
HeLa [13] = assay: Cytotoxicity against human HeLa cells assessed as reduction in cell viability measured after 48 hrs in presence of CuCl2 by MTT assay; assay type: functional, cell-based
HepG2 [14] = assay: Cytotoxicity against human HepG2 cells assessed as reduction in cell viability measured after 48 hrs in presence of CuCl2 by MTT assay; assay type: functional, cell-based; conditions: HepG2, 48 h; outline: as §3
MCF7 [15] = assay: Cytotoxicity against human MCF7 cells assessed as reduction in cell viability measured after 48 hrs in presence of CuCl2 by MTT assay; assay type: functional, cell-based; conditions: MCF7, 48 h; outline: as §3
PANC-1 [16] = assay: Cytotoxicity against human PANC-1 cells assessed as reduction in cell viability measured after 48 hrs in presence of CuCl2 by MTT assay; assay type: functional, cell-based; conditions: PANC-1, 48 h; outline: as §3
HCT-116 [17] = assay: Cytotoxicity against human HCT-116 cells assessed as reduction in cell viability measured after 48 hrs in presence of CuCl2 by MTT assay; assay type: functional, cell-based; conditions: HCT-116, 48 h; outline: as §3
PC-3 [18] = assay: Cytotoxicity against human PC-3 cells assessed as reduction in cell viability measured after 48 hrs in presence of CuCl2 by MTT assay; assay type: functional, cell-based; conditions: PC-3, 48 h; outline: as §3
SW1990 [19] = assay: Cytotoxicity against human SW1990 cells assessed as reduction in cell viability measured after 48 hrs in presence of CuCl2 by MTT assay; assay type: functional, cell-based; conditions: SW1990, 48 h; outline: as §3
A549 [20] = assay: Cytotoxicity against human A549 cells assessed as reduction in cell viability measured after 48 hrs in presence of FeCl3 by MTT assay; assay type: functional, cell-based; conditions: A549, 48 h
HeLa [21] = assay: Cytotoxicity against human HeLa cells assessed as reduction in cell viability measured after 48 hrs in presence of FeCl3 by MTT assay; assay type: functional, cell-based
HepG2 [22] = assay: Cytotoxicity against human HepG2 cells assessed as reduction in cell viability measured after 48 hrs in presence of FeCl3 by MTT assay; assay type: functional, cell-based; conditions: HepG2, 48 h; outline: as §3
MCF7 [23] = assay: Cytotoxicity against human MCF7 cells assessed as reduction in cell viability measured after 48 hrs in presence of FeCl3 by MTT assay; assay type: functional, cell-based; conditions: MCF7, 48 h; outline: as §3
PANC-1 [24] = assay: Cytotoxicity against human PANC-1 cells assessed as reduction in cell viability measured after 48 hrs in presence of FeCl3 by MTT assay; assay type: functional, cell-based; conditions: PANC-1, 48 h; outline: as §3
HCT-116 [25] = assay: Cytotoxicity against human HCT-116 cells assessed as reduction in cell viability measured after 48 hrs in presence of FeCl3 by MTT assay; assay type: functional, cell-based; conditions: HCT-116, 48 h; outline: as §3
PC-3 [26] = assay: Cytotoxicity against human PC-3 cells assessed as reduction in cell viability measured after 48 hrs in presence of FeCl3 by MTT assay; assay type: functional, cell-based; conditions: PC-3, 48 h; outline: as §3
SW1990 [27] = assay: Cytotoxicity against human SW1990 cells assessed as reduction in cell viability measured after 48 hrs in presence of FeCl3 by MTT assay; assay type: functional, cell-based; conditions: SW1990, 48 h; outline: as §3
[28] = Cytotoxicity against human H6C7 cells assessed as reduction in cell viability measured after 48 hrs by MTT assay; assay type: cell-based; conditions: H6C7, 48 h; outline: as §3
[29] = Cytotoxicity against human RWPE2 cells assessed as reduction in cell viability measured after 48 hrs by MTT assay; assay type: cell-based; conditions: RWPE2, 48 h; outline: as §3
SW1990 [30] = assay: Induction of apoptosis in human SW1990 cells at 12 uM measured after 24 hrs by Annexin V-FITC/propidium iodide staining based flow cytometry; assay type: functional, cell-based
Outline: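 SW1990 cells seeded 5 × 10⁵ per well and grown 24 h, then treated 24 h at 8 or 12 µM. Optional 1 h pretreatment with 20 mM NAC or 50 µM carboxyl-PTIO before 12 µM treatment. Cells stained with annexin V-FITC 15 min and PI 5 min at room temperature in the dark, then analysed by flow cytometry. Mean ± SD, n = 3.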

SW1990 [31] = assay: Antitumor activity against human SW1990 cells xenografted in Balb/c nude mouse assessed as tumor size at 20 mg/kg, iv administered every 3 days measured after 21 days (reference value: 1.23 +/- 0.25 cm3); assay type: functional; conditions: time 21 day
Outline: (§4)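 Male BALB/c nude mice, 3–5 weeks old, given 1 × 10⁷ SW1990 cells subcutaneously; when tumors reached about 65 mm³, randomised to groups of eight. Saline vehicle control, dosing intravenously every three days. Tumor size monitored every two days for three weeks; tumors dissected at sacrifice on day 21, volume = d² × D/2 (d smallest, D largest diameter). Mean ± SD.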

SW1990 [32] = assay: Antitumor activity against human SW1990 cells xenografted in Balb/c nude mouse assessed as tumor growth inhibition at 20 mg/kg, iv administered every 3 days measured after 21 days relative to control; assay type: functional; conditions: 504 h, time 21 day, read-out: TGI; outline: as §4
[33] = Drug metabolism in human PANC-1 cells assessed as nitric oxide release at 10 uM measured after 8 hrs by Griess assay; assay type: ADME, cell-based; conditions: panc-1, 8 h
Outline: (§5)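 Cells exposed 8 h to 10 µM compound. Nitrite measured by Griess reagent kit at 540 nm against a NaNO₂ calibration curve. Mean ± SD, n = 3.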

[34] = Drug metabolism in human SW1990 cells assessed as nitric oxide release at 10 uM measured after 8 hrs by Griess assay; assay type: ADME, cell-based; conditions: sw1990, 8 h; outline: as §5
A549 [35] = assay: Cytotoxicity against human A549 cells assessed as reduction in cell viability at 10 to 20 uM measured after 48 hrs by MTT assay; assay type: functional, cell-based; conditions: dose 10-20 µM
HeLa [36] = assay: Cytotoxicity against human HeLa cells assessed as reduction in cell viability at 10 to 20 uM measured after 48 hrs by MTT assay; assay type: functional, cell-based; conditions: dose 10-20 µM
HepG2 [37] = assay: Cytotoxicity against human HepG2 cells assessed as reduction in cell viability at 10 to 20 uM measured after 48 hrs by MTT assay; assay type: functional, cell-based; conditions: dose 10-20 µM; outline: as §2
MCF7 [38] = assay: Cytotoxicity against human MCF7 cells assessed as reduction in cell viability at 10 to 20 uM measured after 48 hrs by MTT assay; assay type: functional, cell-based; conditions: dose 10-20 µM; outline: as §2
PANC-1 [39] = assay: Cytotoxicity against human PANC-1 cells assessed as reduction in cell viability at 10 uM measured after 48 hrs by MTT assay; assay type: functional, cell-based; outline: as §2
[40] = Drug metabolism in human SW1990 cells assessed as nitric oxide release at 12 uM measured after 24 hrs by DAF-FM DA probe based flow cytometry; assay type: ADME, cell-based; conditions: sw1990, 24 h
Outline: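 SW1990 cells at 80% confluence loaded with 5 µM DAF-FM DA for 20 min at 37 °C, rinsed, then incubated with compound. Optional 1 h pretreatment with 50 µM carboxyl-PTIO before 12 µM treatment. Fluorescence read by flow cytometry (ex 495 / em 515 nm). Mean ± SD, n = 3.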

SW1990 [41] = assay: Cytotoxicity against human SW1990 cells assessed as reduction in cell viability at 10 to 20 uM measured after 48 hrs by MTT assay; assay type: functional, cell-based; conditions: dose 10-20 µM; outline: as §2

Row | SMILES | Activity [1] | Activity [2] | Activity (PANC-1 [3]) | IC50 (A549 [4]) | IC50 (HeLa [5]) | IC50 (HepG2 [6]) | IC50 (MCF7 [7]) | IC50 (PANC-1 [8]) | IC50 (HCT-116 [9]) | IC50 (PC-3 [10]) | IC50 (SW1990 [11]) | IC50 (A549 [12]) | IC50 (HeLa [13]) | IC50 (HepG2 [14]) | IC50 (MCF7 [15]) | IC50 (PANC-1 [16]) | IC50 (HCT-116 [17]) | IC50 (PC-3 [18]) | IC50 (SW1990 [19]) | IC50 (A549 [20]) | further results
1 | Oc1cccc2cccnc12 [OXYQUINOLINE] | Dose-dependent effect | Dose-dependent effect | 48% | 31.2 µM | > 50 µM | > 50 µM | > 50 µM | 24.5 µM | 21.1 µM | 32 µM | 32.1 µM | 6.58 µM | 35.6 µM | 32.1 µM | 21.1 µM | 7.43 µM | 7.25 µM | 14.4 µM | 10.2 µM | 32.6 µM | IC50 (HeLa [21]): > 50 µM; IC50 (HepG2 [22]): > 50 µM; IC50 (MCF7 [23]): > 50 µM; IC50 (PANC-1 [24]): 30.4 µM; IC50 (HCT-116 [25]): 26.3 µM; IC50 (PC-3 [26]): > 50 µM; IC50 (SW1990 [27]): > 50 µM; IC50 [28]: 20.1 µM; IC50 [29]: 25.6 µM; Activity (SW1990 [30]): Active; Activity (SW1990 [31]): 0.68 cm3; inhibition in vivo at 20 mg/kg (SW1990 [32]): 44.7%
2 | O=C(NCCCOc1no[n+]([O-])c1S(=O)(=O)c1ccccc1)c1ccc2cccc(O)c2n1 | Dose-dependent effect | Dose-dependent effect | 75.2% | 13.8 µM | 28.7 µM | 17.9 µM | 13.4 µM | 7.54 µM | 14.6 µM | 11.7 µM | 9.24 µM | 4.68 µM | 9.56 µM | 6.32 µM | 3.23 µM | 0.86 µM | 5.2 µM | 5.63 µM | 1.47 µM | 17.9 µM | Drug metabolism [33]: Metabolite_Detected; Drug metabolism [34]: Metabolite_Detected; Activity (A549 [35]): Active; Activity (HeLa [36]): Active; Activity (HepG2 [37]): Active; Activity (MCF7 [38]): Active; Activity (PANC-1 [39]): Active; IC50 (HeLa [21]): 33.2 µM; IC50 (HepG2 [22]): 22.4 µM; IC50 (MCF7 [23]): 18.2 µM; IC50 (PANC-1 [24]): 13.9 µM; IC50 (HCT-116 [25]): 20.1 µM; IC50 (PC-3 [26]): 17.1 µM; IC50 (SW1990 [27]): 12.1 µM; IC50 [28]: 9.05 µM; IC50 [29]: 8.77 µM
3 | O=C(NCCCOc1nonc1S(=O)(=O)c1ccccc1)c1ccc2cccc(OCc3ccc(B(O)O)cc3)c2n1 | – | – | – | – | – | – | – | – | – | – | – | – | – | – | – | – | – | – | – | – | Drug metabolism [40]: Metabolite_Notdetected; Activity (SW1990 [41]): inactive; Activity (SW1990 [30]): Active

Source: ChEMBL document CHEMBL4732146, “Nitric oxide-donating and reactive oxygen species-responsive prochelators based on 8-hydroxyquinoline as anticancer agents” (Eur J Med Chem, 2021)
